Screening data (PubChem)
RGS4 inh – inhibitors of human RGS4 | P49798 | HEK293 M3R/RGS4 inducible, Fluo-4 calcium flux; active compounds read high; triggered by carbachol at its EC20 | B-score at 10 µM | actives 0.45% (n = 310,000) | AID 463165;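 active means B-score, a plate-corrected calcium signal, over three deviations above library mean, with baseline fluorescence within five deviations of library mean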;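 further: RGS4 expression induced by doxycycline in cells with stable M3 receptor; B-score is computed from the integrated fluorescence ratio over baseline after carbachol; higher B-score means a larger calcium signal and so more RGS4 inhibition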
Target sequence (P49798 whole entry, looked up): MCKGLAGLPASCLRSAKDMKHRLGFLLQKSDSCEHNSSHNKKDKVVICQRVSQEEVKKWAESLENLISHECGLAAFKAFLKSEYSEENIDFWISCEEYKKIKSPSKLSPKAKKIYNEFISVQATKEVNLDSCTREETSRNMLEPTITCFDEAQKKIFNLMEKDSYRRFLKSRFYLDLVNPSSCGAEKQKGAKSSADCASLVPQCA
MrgX1 agonist – agonists of human MrgX1 receptor | Q96LB2 | MrgX1-HEK293 cells, Fluo-4 calcium fluorescence, agonist mode; active compounds read high | B-score at 10 µM | actives 0.44% (n = 310,000) | AID 588627;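 active means calcium response B-score plate-corrected fluorescence ratio at least 3 library SD, with starting fluorescence B-score inside 5 SD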
Target sequence (Q96LB2 whole entry, looked up): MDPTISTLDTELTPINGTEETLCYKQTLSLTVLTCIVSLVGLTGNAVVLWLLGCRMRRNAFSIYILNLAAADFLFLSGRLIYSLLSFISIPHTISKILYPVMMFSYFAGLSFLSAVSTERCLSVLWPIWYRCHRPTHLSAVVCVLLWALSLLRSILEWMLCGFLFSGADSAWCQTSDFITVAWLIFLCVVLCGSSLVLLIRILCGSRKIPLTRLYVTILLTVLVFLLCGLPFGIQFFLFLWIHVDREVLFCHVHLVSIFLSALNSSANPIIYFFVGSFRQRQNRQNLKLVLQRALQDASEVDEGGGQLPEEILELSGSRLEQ
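Test system: HEK293 cells stably expressing human MrgX1 receptor; Input: fifteen thousand cells per well; Dosing: compound delivered in addition one of three; Schedule: overnight seeding, then 1 h dark dye loading; Technique: Fluo-4 NW calcium fluorescence; Measure: B-scored fluorescence response ratio; Controls: positive and negative controls per plate.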
MrgX1 PAM – allosterically activates human MrgX1 receptor signaling; B-score at 10 µM; actives 0.63% (n = 310,000); Q96LB2; MrgX1-HEK293, Fluo-4 calcium flux, FDSS; active compounds read high;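 active means plate-corrected calcium response at least 3 library SD above typical, normal starting fluorescence, not activating the receptor alone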;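 further: compound read alongside a low EC10 to EC30 dose of BAM8-22 agonist; peak minus trough fluorescence over baseline measured at the second addition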
RGS4 pot – RGS4 potentiation or activation; HEK293 M3R/inducible RGS4, carbachol calcium flux Fluo4; active compounds read low; B-score at 10 µM; actives 0.92% (n = 310,000);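 active means B-score of the integrated calcium signal more than 4 SD below the library mean, with starting fluorescence not abnormally high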;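 further: negative B-score means reduced calcium response which marks RGS4 activation or potentiation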
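System – HEK293 FlpIn-TREx cells, stable M3R, doxycycline-inducible RGS4 · Reagent – ECmax carbachol challenge · Times – compound preincubation 20 min at room temperature before agonist · Technique – Fluo4 fluorescence kinetic imaging of calcium · Measure – B score of integrated Fluo4 ratio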
MrgX1 antag – human MrgX1 receptor antagonism, primary screen. actives 1.3% (n = 310,000). MRGX1-HEK293 calcium flux, Fluo-4, BAM8-22 antagonism; active compounds read low. Q96LB2. AID 588676. B-score at 10 µM;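 active means calcium-response B-score plate-corrected more than 3 library SD below zero, starting fluorescence within 5 deviations, no agonist response on first addition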;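 further: peak minus trough fluorescence over baseline after final BAM8-22 challenge near maximal dose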
Numbers without * were called inactive; i = inactive; x = no result shown; ! = not confirmed by another sample. Only some compounds are listed: those with a hit (about 3.5% of all), similar ones and a draw of the others.

SMILES	RGS4 inh	MrgX1 agonist	MrgX1 PAM	RGS4 pot	MrgX1 antag
COc1ccc(NC(=O)CC(C)NCCCN2CCCC2=O)cc1 (stereo not given)	i	i	i	i	i
Cc1cc(C(=O)Nc2c(C)nn(Cc3ccc(F)cc3)c2C)on1	i	i	i	i	-4.88*
Cc1cc(C(=O)COC(=O)c2ccccc2Br)c(C)n1CC1CCCO1 (stereo not given)	i	i	i	i	i
CCOc1ccc(NC(=O)CN(C)C(=O)c2ccc3nc(CC)c(CC)nc3c2)cc1OCC	i	i	7.45*	i	i
CC(C(=O)Nc1cc(Cl)cc(Cl)c1)N1CCCC1 (stereo not given)	i	i	i	i	i
O=C(NCCc1ccccc1)c1cnn2c(C(F)F)cc(C3CC3)nc12	i	i	i	i	i
O=C(OCC1OC(n2ncc(=O)[nH]c2=O)C(OC(=O)c2ccccc2)C1OC(=O)c1ccccc1)c1ccccc1 (stereo not given)	i	i	i	-7.2*	i
O=C(NCCc1ccc(Cl)cc1)c1ccc(CS(=O)Cc2ccccc2Cl)o1 (stereo not given)	i	i	i	-8.43*	i
CC1(c2ccc(OC(F)F)cc2)NC(=O)N(CC(=O)Nc2ccccc2)C1=O (stereo not given)	i	28.7*	i	i	i
CCc1nc2ccccc2n1CCc1ccccc1	i	i	i	i	i
CN(C(=O)COC(=O)c1cccnc1Nc1ccccc1F)C1CCS(=O)(=O)C1 (stereo not given)	i	i	i	i	i
COc1cc2c(cc1OC)n(CC(=O)NC1CCCCCC1)n1c(C)cc(=O)nc21	i	i	i	i	i
COc1cc(S(=O)(=O)Nc2ccc(Br)cc2)ccc1N	i	i	i	i	i
COc1ccc(-c2csc3ncnc(N4CCN(c5ccccc5[N+](=O)[O-])CC4)c23)cc1	i	i	i	-7.35*	i
CCOc1ccc(NC(=O)CSc2nnc(CCNC(=O)c3ccc(OC)cc3)n2C)cc1	i	i	i	i	-6.26*
O=C(Nc1ccc(Cl)c([N+](=O)[O-])c1)C(Sc1ccccc1)c1ccccc1 (stereo not given)	i	i	i	-8.6*	i
O=C(Nc1cccc(NC(=O)c2ccc(-c3ccc(Br)cc3)o2)c1)c1ccccc1	i	i	i	i	-4.62*
COc1ccc(Cl)cc1C(=O)NNC(=S)NC(=O)c1cc(-c2ccc(Cl)cc2)nc2ccccc12	i	i	i	-8.42*	-7.33*
O=C(O)COc1ccccc1/C=N/NC(=O)CSc1nc2ccccc2n1Cc1ccccc1Cl	i	i	i	i	i
CC(C)C(=O)Nc1ccc(C(=O)NNC(=S)NC(=O)c2cccs2)cc1	i	i	i	i	i
Cc1c(NC(=S)NC(=O)c2sc3ccccc3c2Cl)cccc1C(=O)O	i	i	i	i	i
CCOc1ccc(C(Nc2cccnc2)c2cc(Cl)c3cccnc3c2O)cc1 (stereo not given)	i	i	i	-8.33*	i
COc1ccc(/C=N/OC/C(O)=C(\C#N)c2nc3ccccc3[nH]2)cc1	i	i	i	i	-5.62*
CC1=[N+](C)N(c2ccccc2)C(=O)C1N=C/C=C/c1ccccc1 (stereo not given)	i	i	i	-7.5*	i
CCC(C)(C)c1ccc(OCCCC[n+]2ccc(C)cc2)c(C(C)(C)CC)c1	i	i	i	-9.27*	i
SMILES	RGS4 inh	MrgX1 agonist	MrgX1 PAM	RGS4 pot	MrgX1 antag
CN1CCN(C2Cc3ccccc3Sc3ccc(Cl)cc32)CC1 (stereo not given)	x	i	i	x	i
CCOC(=O)C1=C(COC(=O)[C@@H]2CCCN2S(=O)(=O)c2ccc(C)cc2)NC(=O)NC1C (stereo not given in full)	i	i	i	i	i
COc1ccc(Cc2nnc(NC(=O)Nc3ccccc3)s2)cc1OC	i	i	i	i	i
N#C/C(=C\c1ccc(-c2ccccc2C(=O)O)o1)c1nc2ccccc2[nH]1	i	27.5*	i	i	i
COc1ccccc1C(=O)Nc1cccc2nc(C)ccc12	i	i	i	i	i
CCN(CC)CCn1c(SCC(=O)Nc2cccc(OC)c2)nc2c(sc3ccccc32)c1=O	i	i	i	i	i
O=c1oc2ccccc2nc1/C=C(O)/C=C\c1ccccc1	i	i	8.58*	i	i
CC1=CN2C(=N)/C(=C/c3ccc(C)o3)C(=O)N=C2S1	i	i	15.3*	i	i
COCCCNC(=O)N1c2ccccc2Sc2ccccc21	i	i	i	i	i
CN(C)c1ccc(-c2sc(Nc3ccccc3)n[n+]2-c2ccc(F)cc2)cc1	i	46.7*	i	i	i
COc1ccc(C(C(=O)NC2CCCC2)N(C(=O)c2snc(C(N)=O)c2N)c2cccc(O)c2)cc1 (stereo not given)	i	i	6.46*	i	i
COc1ccc(NC(=O)COc2ccc(N(C)S(=O)(=O)c3ccc(Cl)cc3)cc2)cc1OC	i	i	i	i	i
CN(CC(=O)Nc1ccccc1C(F)(F)F)C(=O)CN1C(=O)C2CCCCC2C1=O (stereo not given)	i	i	i	i	i
COc1cc(NC(=O)COC(=O)[C@@H]2CCCN2S(=O)(=O)c2ccc(Cl)cc2)cc(OC)c1OC	x	i	8.86*	x	i
CC1CC(C)CN(S(=O)(=O)N2CCC(C(=O)NCCc3ccccc3)CC2)C1 (stereo not given)	i	i	i	i	i
CSc1ccc(CCNC(=O)c2ccc(CS(=O)Cc3ccccc3Cl)o2)cc1 (stereo not given)	i	i	i	i	-5.97*
Cc1c(NC(=O)C2(c3ccccc3)CCOCC2)c(=O)n(-c2ccccc2)n1C	i	i	6.68*	i	i
Cc1cccc(NC(=O)c2ccc(S(=O)(=O)N(C)C)cc2)c1	i	i	i	i	i
Cc1cc(C)nc(OC(=O)c2ccc(Cl)cc2Cl)n1	i	i	i	-7.31*	i
CCOc1ccc(C(C)=O)cc1N1C(=O)C2C3C=CC(O3)C2C1=O (stereo not given)	i	31.5*	i	i	i
COc1ccc(Cc2nc3ccc(C(=O)NC(C)Cc4ncccc4C)cc3o2)cc1OC (stereo not given)	i	i	i	-6.95*	i
COc1ccc(C2(C)NC(=O)N(CC(=O)NCc3ccccc3F)C2=O)cc1 (stereo not given)	i	i	i	i	i
COCCCn1c(SCC(=O)N2CC(=O)Nc3ccccc32)nnc1-c1ccoc1C	i	i	i	i	i
CCC1CCCCN1CCCNC(=O)CSc1nc2nc(C)c(Cc3ccccc3Cl)c(C)n2n1 (stereo not given)	i	i	i	-6.98*	i
Cc1cccn2c(=O)nc(SCC(=O)Nc3ccc4c(c3)OCCO4)nc12	i	i	i	i	i
